According to ChEMBL document CHEMBL1152534, “Synthesis of oxalamide and triazine derivatives as a novel class of hybrid 4-aminoquinoline with potent antiplasmodial activity” (Bioorg Med Chem, 2009):
Values after ≈ are worked out from the molar mass of the structure shown.

Assays:
[1] = Selectivity index, ratio of CC50 for african green monkey (Cercopithecus aethiops) Vero cells to IC50 for chloroquine-sensitive Plasmodium falciparum 3D7; type: functional
Outline: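 SI is Vero CC50 divided by the antiplasmodial IC50. For CC50, Vero (C-1008) cells at 1 × 10⁴ cells/well were exposed to varying compound concentrations for 72 h with an MTT read-out. CC50 is the concentration killing 50% of cells.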

Plasmodium falciparum = assay: Antimalarial activity against chloroquine-sensitive Plasmodium falciparum 3D7 […] after 72 hrs by twofold serial dilution method; type: functional, organism-based
Outline: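 P. falciparum 3D7 erythrocyte culture, 2.5% cell suspension at 0.5% parasitaemia. Compounds were twofold serially diluted from 500 ng/mL (seven concentrations) in duplicate wells and incubated 72 h. Lysis buffer with SYBR Green I (Tris pH 7.5, EDTA, saponin, Triton X-100) was added, followed by 1 h at room temperature and a fluorescence read. IC50 from non-linear regression dose–response curves.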

Plasmodium yoelii [2] = assay: Antimalarial activity against chloroquine-resistant Plasmodium yoelii N67 infected in Swiss mice (Mus musculus) assessed as inhibition of parasitaemia at 50 mg/kg, intraperitoneally administered daily for 4 days measured on day 4 post-infection; type: functional; details: for inhibition in vivo at 50 mg/kg: N67, ip, 96 h, route intraperitoneal
Outline: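 Swiss mice were inoculated with 1 × 10⁶ P. yoelii N-67 parasitized RBC on day 0. Groups of five received compound as an aqueous suspension with a few drops of Tween 80, at 50 mg/kg/day intraperitoneally once daily from day 0 to 3. Parasitaemia was read from thin smears on day 4, with group-mean percent suppression against untreated controls.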

Plasmodium yoelii [3] = assay: Antiplasmodial activity against Plasmodium yoelii infected in Swiss mice (Mus musculus) erythrocytes assessed as inhibition of beta-hematin formation after 16 hrs by fluorescence assay; type: functional, organism-based; details: in the assay text read “absorbance measurement at 400 nm” for “fluorescence assay”
Outline: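 Plasma came from P. yoelii-infected mouse blood at about 50% parasitemia, collected in citrate and centrifuged. The mix held 100 mM sodium acetate pH 5.1, 50 µL plasma and 100 µM hemin substrate in 1.0 mL, run in triplicate at 37 °C for 16 h with shaking. The pellet was dissolved in Tris-HCl pH 7.4 with 2.5% SDS. Absorbance at 400 nm; IC50 by non-linear regression.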

Plasmodium yoelii [4] = assay: Antimalarial activity against chloroquine-resistant Plasmodium yoelii N67 infected in Swiss mice (Mus musculus) assessed as inhibition of parasitaemia at 10 mg/kg, perorally administered for 4 days measured on day 4 post-infection; type: functional; details: N67, 96 h, route oral
Outline: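 Swiss mice were inoculated with 1 × 10⁶ P. yoelii N-67 parasitized RBC on day 0. Groups of five were dosed with chloroquine orally at 10 mg/kg once daily from day 0 to 3. Parasitaemia was read from thin blood smears on day 4, and percent suppression was calculated from the group mean against untreated controls.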

[5] = Plasmodium falciparum, 3D7, Vero, 72 h, read-out: IC50

Row | IC50 (Plasmodium falciparum; [5]) [µg/mL] | IC50 (Plasmodium yoelii [3]; Plasmodium yoelii, 16 h) [µg/mL] | IC50 (Plasmodium falciparum; vero) | SMILES | Ratio CC50/IC50 [1] | also measured
1 | – | – | Not Active | Cc1ccc(S(=O)(=O)n2cc(C(=O)C(=O)N3CCN(CCNc4ccnc5cc(Cl)ccc45)CC3)c3ccccc32)cc1 | – | –
2 | 0.0503 (≈ 0.128 µM) | 7.01 (≈ 17.9 µM) | – | CCN(CC)CCNC(=O)C(=O)NCCNc1ccnc2cc(Cl)ccc12 | 605.61 | –
3 | 0.0822 (≈ 0.196 µM) | 10.7 (≈ 25.4 µM) | – | O=C(NCCCNc1ccnc2cc(Cl)ccc12)C(=O)NCCN1CCOCC1 | 191.82 | –
4 | 0.0408 (≈ 0.0835 µM) | – | – | O=C(NCCCN1CCOCC1)C(=O)N1CCN(CCNc2ccnc3cc(Cl)ccc23)CC1 | 1221.84 | IC50 (Plasmodium yoelii [3]): Not Active
5 | 0.0656 (≈ 0.125 µM) | 7.79 (≈ 14.8 µM) | – | Clc1ccc2c(NCCNc3nc(NCCCN4CCOCC4)nc(N4CCCCC4)n3)ccnc2c1 | 65.21 | –
6 | – | – | Not Active | CN(C)CCNC(=O)C(=O)N1CCN(c2ccnc3cc(Cl)ccc23)CC1 | – | –
7 | 0.0156 (≈ 0.0323 µM) | 8.19 (≈ 16.9 µM) | – | CN(C)CCNc1nc(NCCCNc2ccnc3cc(Cl)ccc23)nc(N2CCCCC2)n1 | 330.11 | –
8 | – | – | Not Active | CC(C)(C)NC(=O)C(=O)N1CCN(CCNc2ccnc3cc(Cl)ccc23)CC1 | – | –
9 | 0.00897 (≈ 0.0175 µM) | 7.45 (≈ 14.5 µM) | – | CCN(CC)CCNc1nc(NCCCNc2ccnc3cc(Cl)ccc23)nc(N2CCCCC2)n1 | 1011.15 | –
10 | 0.0521 (≈ 0.096 µM) | 8.6 (≈ 15.9 µM) | – | Clc1ccc2c(NCCCNc3nc(NCCCN4CCOCC4)nc(N4CCOCC4)n3)ccnc2c1 | 706.15 | –
11 | – | – | Not Active | Clc1ccc2c(NCCCNc3nc(NCCN4CCOCC4)nc(N4CCCCC4)n3)ccnc2c1 | – | –
12 | – | – | Not Active | O=C(C(=O)N1CCN(c2ccnc3cc(Cl)ccc23)CC1)c1c[nH]c2ccccc12 | – | –
13 | 0.164 (≈ 0.337 µM) | 7.94 (≈ 16.3 µM) | – | CN(C)CCNc1nc(NCCCNc2ccnc3cc(Cl)ccc23)nc(N2CCOCC2)n1 | 219.77 | –
14 | – | – | Not Active | CCCCNC(=O)C(=O)N1CCN(CCNc2ccnc3cc(Cl)ccc23)CC1 | – | –
15 | 0.0798 (≈ 0.173 µM) | – | – | CCN(CC)CCNC(=O)C(=O)N1CCN(CCNc2ccnc3cc(Cl)ccc23)CC1 | 194 | IC50 (Plasmodium yoelii [3]): Not Active
16 | 0.0482 (≈ 0.0937 µM) | 17.2 (≈ 33.4 µM) | – | Clc1ccc2c(NCCNc3nc(NCCN4CCOCC4)nc(N4CCOCC4)n3)ccnc2c1 | 1176.4 | –
17 | 0.233 (≈ 0.643 µM) | 15.7 (≈ 43.2 µM) | – | CCCCNC(=O)C(=O)NCCCNc1ccnc2cc(Cl)ccc12 | 38.13 | –
18 | 0.0844 (≈ 0.195 µM) | < 20 | – | CN(C)CCNC(=O)C(=O)N1CCN(CCNc2ccnc3cc(Cl)ccc23)CC1 | 65 | –
19 | – | – | Not Active | O=C(NCCCN1CCOCC1)C(=O)N1CCN(c2ccnc3cc(Cl)ccc23)CC1 | – | –
20 | 0.0401 (≈ 0.0805 µM) | 8.55 (≈ 17.2 µM) | – | CN1CCN(c2nc(NCCCNc3ccnc4cc(Cl)ccc34)nc(N3CCOCC3)n2)CC1 | 704.25 | –
21 | 0.00913 (≈ 0.0184 µM) | 7.45 (≈ 15 µM) | – | CN1CCN(c2nc(NCCCNc3ccnc4cc(Cl)ccc34)nc(N3CCCCC3)n2)CC1 | 530.2 | –

Row | IC50 (Plasmodium falciparum; [5]) [µg/mL] | IC50 (Plasmodium yoelii [3]; Plasmodium yoelii, 16 h) [µg/mL] | IC50 (Plasmodium falciparum; vero) | SMILES | Ratio CC50/IC50 [1] | also measured
22 | 0.262 (≈ 0.551 µM) | 14.2 (≈ 29.8 µM) | – | O=C(NCCN1CCOCC1)C(=O)N1CCN(CCNc2ccnc3cc(Cl)ccc23)CC1 | 183.05 | –
23 | 0.233 (≈ 0.668 µM) | 6.76 (≈ 19.4 µM) | – | CCCCNC(=O)C(=O)NCCNc1ccnc2cc(Cl)ccc12 | 18.88 | –
24 | 0.0159 (≈ 0.0338 µM) | 13.3 (≈ 28.4 µM) | – | CN(C)CCNc1nc(NCCNc2ccnc3cc(Cl)ccc23)nc(N2CCCCC2)n1 | 1062.3 | –
25 | 0.0403 (≈ 0.0783 µM) | 10.6 (≈ 20.7 µM) | – | CCN(CC)CCNc1nc(NCCCNc2ccnc3cc(Cl)ccc23)nc(N2CCOCC2)n1 | 1068.32 | –
26 | 0.0316 (≈ 0.0868 µM) | 11.1 (≈ 30.5 µM) | – | CN(C)CCNC(=O)C(=O)NCCNc1ccnc2cc(Cl)ccc12 | 383.03 | –
27 | – | – | Not Active | Cc1ccc(S(=O)(=O)n2cc(C(=O)C(=O)N3CCN(c4ccnc5cc(Cl)ccc45)CC3)c3ccccc32)cc1 | – | –
28 | – | – | Not Active | O=C(C(=O)N1CCN(CCNc2ccnc3cc(Cl)ccc23)CC1)c1c[nH]c2ccccc12 | – | –
29 | 0.0179 (≈ 0.0338 µM) | 8.72 (≈ 16.5 µM) | – | Clc1ccc2c(NCCCNc3nc(NCCN4CCOCC4)nc(N4CCOCC4)n3)ccnc2c1 | 1017.32 | –
30 | – | – | Not Active | Cn1cc(C(=O)C(=O)N2CCN(c3ccnc4cc(Cl)ccc34)CC2)c2ccccc21 | – | –
31 | – | – | Not Active | O=C(NCCN1CCOCC1)C(=O)N1CCN(c2ccnc3cc(Cl)ccc23)CC1 | – | –
32 | – | – | Not Active | CCCCNC(=O)C(=O)N1CCN(c2ccnc3cc(Cl)ccc23)CC1 | – | –
33 | 0.0156 (≈ 0.0384 µM) | 7.99 (≈ 19.7 µM) | – | CCN(CC)CCNC(=O)C(=O)NCCCNc1ccnc2cc(Cl)ccc12 | 232.99 | –
34 | 0.0297 (≈ 0.0595 µM) | 9.42 (≈ 18.8 µM) | – | CCN(CC)CCNc1nc(NCCNc2ccnc3cc(Cl)ccc23)nc(N2CCOCC2)n1 | 1663.75 | –
35 | 0.0222 (≈ 0.042 µM) | 8.58 (≈ 16.2 µM) | – | Clc1ccc2c(NCCNc3nc(NCCCN4CCOCC4)nc(N4CCOCC4)n3)ccnc2c1 | 2405.86 | –
36 | – | – | Not Active | Clc1ccc2c(NCCNc3nc(NCCN4CCOCC4)nc(N4CCCCC4)n3)ccnc2c1 | – | –
37 | – | – | Not Active | CC(C)(C)NC(=O)C(=O)N1CCN(c2ccnc3cc(Cl)ccc23)CC1 | – | –
38 | 0.042 (≈ 0.1 µM) | < 20 | – | CCN(CC)CCNC(=O)C(=O)N1CCN(c2ccnc3cc(Cl)ccc23)CC1 | 1183.41 | –
39 | 0.0908 (≈ 0.224 µM) | 6.87 (≈ 16.9 µM) | – | O=C(NCCNc1ccnc2cc(Cl)ccc12)C(=O)NCCN1CCOCC1 | 567.43 | –
40 | – | – | Not Active | Cn1cc(C(=O)C(=O)N2CCN(CCNc3ccnc4cc(Cl)ccc34)CC2)c2ccccc21 | – | –
41 | 0.0394 (≈ 0.0835 µM) | 8.1 (≈ 17.2 µM) | – | CN(C)CCNc1nc(NCCNc2ccnc3cc(Cl)ccc23)nc(N2CCOCC2)n1 | 1291.71 | –
42 | 0.0147 (≈ 0.0295 µM) | 10.2 (≈ 20.4 µM) | – | CCN(CC)CCNc1nc(NCCNc2ccnc3cc(Cl)ccc23)nc(N2CCCCC2)n1 | 223.13 | –

Row | SMILES | IC50 (Plasmodium falciparum; [5]) [µg/mL] | IC50 (Plasmodium yoelii [3]; Plasmodium yoelii, 16 h) [µg/mL] | IC50 (Plasmodium falciparum; vero) | Ratio CC50/IC50 [1] | also measured
43 | O=C(NCCCNc1ccnc2cc(Cl)ccc12)C(=O)NCCCN1CCOCC1 | 0.0254 (≈ 0.0586 µM) | 8.74 (≈ 20.1 µM) | – | 1625.52 | inhibition in vivo at 50 mg/kg (Plasmodium yoelii [2]): 21.4%
44 | Clc1ccc2c(NCCCNc3nc(NCCCN4CCOCC4)nc(N4CCCCC4)n3)ccnc2c1 | 0.00523 (≈ 0.00968 µM) | 7.54 (≈ 14 µM) | – | 860.41 | Activity (Plasmodium yoelii [2]): Toxic
45 | O=C(NCCCN1CCOCC1)C(=O)NCCNc1ccnc2cc(Cl)ccc12 | 0.0313 (≈ 0.0746 µM) | 7.18 (≈ 17.1 µM) | – | 1567.05 | inhibition in vivo at 50 mg/kg (Plasmodium yoelii [2]): 43.6%
46 | CCN(CC)CCCC(C)Nc1ccnc2cc(Cl)ccc12 (configuration not stated) [CHLOROQUINE] | – | 4.87 (≈ 15.2 µM) | – | – | inhibition in vivo at 10 mg/kg (Plasmodium yoelii [4]): 99%
47 | CN(C)CCNC(=O)C(=O)NCCCNc1ccnc2cc(Cl)ccc12 | 0.0264 (≈ 0.0699 µM) | 7.98 (≈ 21.1 µM) | – | 2527.65 | inhibition in vivo at 50 mg/kg (Plasmodium yoelii [2]): 70.5%
48 | CN1CCN(c2nc(NCCNc3ccnc4cc(Cl)ccc34)nc(N3CCOCC3)n2)CC1 | 0.01 (≈ 0.0207 µM) | 6.19 (≈ 12.8 µM) | – | 4692.08 | Activity (Plasmodium yoelii [2]): Toxic
49 | CN1CCN(c2nc(NCCNc3ccnc4cc(Cl)ccc34)nc(N3CCCCC3)n2)CC1 | 0.00788 (≈ 0.0163 µM) | 9.1 (≈ 18.9 µM) | – | 958.12 | Activity (Plasmodium yoelii [2]): Toxic
